Test results published in ChEMBL document CHEMBL1130042, “Structure-activity relationships of N2-aryl-3-(isoxazolylsulfamoyl)-2-thiophenecarboxamides as selective endothelin receptor-A antagonists” (J Med Chem, 1997).

What was measured:
Endothelin-1 receptor = biological target: T1, Endothelin-1 receptor (Homo sapiens, UniProt P25101); assay: In vitro inhibition of endothelin binding to human Endothelin A receptor using [125I]-labeled ET-1 competition assay
T1 sequence (P25101 whole entry): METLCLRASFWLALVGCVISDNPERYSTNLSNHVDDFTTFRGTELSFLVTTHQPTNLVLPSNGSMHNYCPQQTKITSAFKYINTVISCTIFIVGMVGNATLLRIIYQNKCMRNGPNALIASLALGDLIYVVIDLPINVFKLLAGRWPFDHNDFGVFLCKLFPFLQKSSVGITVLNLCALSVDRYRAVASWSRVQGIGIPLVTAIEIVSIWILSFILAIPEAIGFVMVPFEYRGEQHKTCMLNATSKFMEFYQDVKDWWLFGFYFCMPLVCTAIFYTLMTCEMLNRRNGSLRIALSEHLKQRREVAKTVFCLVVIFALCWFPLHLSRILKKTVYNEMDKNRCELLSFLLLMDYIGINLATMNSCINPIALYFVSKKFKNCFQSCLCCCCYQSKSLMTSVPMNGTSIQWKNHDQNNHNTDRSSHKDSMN
Outline: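 Membranes from confluent TE 671 cells (endogenous human ETA), DNase-treated, 3 mg/tube. Buffer 30 mM HEPES pH 7.4, 150 mM NaCl, 5 mM MgCl2, 0.05% bacitracin, final 0.25% DMSO. Tracer 4 pM [125I]ET-1, nonspecific binding with 100 nM ET-1. Incubated 16–18 h at 24 °C, centrifuged, bound radioactivity gamma-counted. Run in triplicate.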

[1] = biological target: T2, Endothelin receptor type B (Homo sapiens, UniProt P24530); assay: In vitro inhibition of endothelin binding to human Endothelin B receptor using [125I]-labeled ET-1 competition assay
T2 sequence (P24530 whole entry): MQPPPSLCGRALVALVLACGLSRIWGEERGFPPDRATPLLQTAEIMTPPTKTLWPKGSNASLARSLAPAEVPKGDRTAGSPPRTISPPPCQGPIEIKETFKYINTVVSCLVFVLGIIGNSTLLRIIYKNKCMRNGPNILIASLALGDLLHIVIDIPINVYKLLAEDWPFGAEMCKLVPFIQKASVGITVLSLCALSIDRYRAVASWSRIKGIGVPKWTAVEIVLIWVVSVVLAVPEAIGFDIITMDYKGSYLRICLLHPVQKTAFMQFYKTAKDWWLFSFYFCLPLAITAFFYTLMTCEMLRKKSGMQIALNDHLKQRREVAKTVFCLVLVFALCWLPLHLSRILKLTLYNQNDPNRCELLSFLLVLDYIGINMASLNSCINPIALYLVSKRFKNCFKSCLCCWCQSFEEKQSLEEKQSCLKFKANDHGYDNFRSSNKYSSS
Outline: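 Membranes (0.75 mg/tube) from COS 7 cells transfected with human ETB. Buffer 30 mM HEPES pH 7.4, 150 mM NaCl, 5 mM MgCl2, 0.05% bacitracin, final 0.25% DMSO. Tracer 4 pM [125I]ET-1, nonspecific binding with 100 nM ET-1. Incubated 16–18 h at 24 °C, bound radioactivity gamma-counted. Run in triplicate.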

Rattus norvegicus = assay: % inhibition of ET-1 induced pressor response in conscious rats 30 min after intravenous administration of 15 mg/kg of the compound; format: functional; details: 0.5 h
Outline: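 Conscious rats rested 60 min in a restrainer. Autonomic blockade by iv atropine methyl nitrate (3 mg/kg) plus propranolol (2 mg/kg). Vehicle was 1 M Tris base or sodium bicarbonate. Control iv bolus ET-1 challenge ([…]), antagonist iv bolus once MAP returned to baseline, second ET-1 challenge 30 min later. Inhibition = 100 × (control − antagonist max pressor response)/control max pressor response.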

[2] = Compound at dose 60 mg/kg was administered to rats and Serum half life was determined; range = 2.5-3 h; format: ADME, organism-based; set-up: dose 60 mg/kg; details: rat
[3] = Compound at dose 60 mg/kg was administered to rats and Serum half life was determined; format: ADME, organism-based; set-up: dose 60 mg/kg; details: rat

With `Cc1noc(NS(=O)(=O)c2ccsc2C(=O)Nc2cc3c(cc2CC#N)OCO3)c1Cl` the IC50 (Endothelin-1 receptor) was 3.8 nM and the IC50 [1] was 25700 nM.

Work on `COc1cc(NC(=O)c2sccc2S(=O)(=O)Nc2onc(C)c2Cl)c(C(N)=O)cc1OC` yielded an IC50 (Endothelin-1 receptor) of 10.8 nM and an IC50 [1] of 61000 nM.

With `Cc1ccc(NC(=O)c2sccc2S(=O)(=O)Nc2onc(C)c2Cl)cc1` the IC50 (Endothelin-1 receptor) was 15 nM.

In the case of `CC(=O)OCCOc1cc2c(cc1NC(=O)c1sccc1S(=O)(=O)Nc1onc(C)c1Cl)OCO2`, the IC50 (Endothelin-1 receptor) is reported as 6.1 nM and the IC50 [1] is reported as 15800 nM.

With `Cc1noc(NS(=O)(=O)c2ccsc2C(=O)Nc2ccc(O)nn2)c1Br` the IC50 (Endothelin-1 receptor) was 65 nM.

For `Cc1ccc(NC(=O)c2sccc2S(=O)(=O)Nc2onc(C)c2Cl)c(O)c1`, the IC50 (Endothelin-1 receptor) was 6.6 nM and the IC50 [1] was 8240 nM.

Compound `Cc1noc(NS(=O)(=O)c2ccsc2C(=O)Nc2ccc(C(C)C)cc2)c1Br` has an IC50 (Endothelin-1 receptor) of 20 nM and an IC50 [1] of 4370 nM.

Work on `Cc1nnc(NC(=O)c2sccc2S(=O)(=O)Nc2onc(C)c2Cl)s1` yielded an IC50 (Endothelin-1 receptor) of 1290 nM and an IC50 [1] of over 100000 nM.

`COc1cc(C#N)c(NC(=O)c2sccc2S(=O)(=O)Nc2onc(C)c2Cl)cc1OC` showed an IC50 (Endothelin-1 receptor) of 3.9 nM and an IC50 [1] of 12200 nM.

Compound `Cc1noc(NS(=O)(=O)c2ccsc2C(=O)Nc2cc3c(cc2OCCO)OCO3)c1Cl` has an IC50 (Endothelin-1 receptor) of 5.1 nM and an IC50 [1] of 14400 nM.

Compound `COc1cccc(NC(=O)c2sccc2S(=O)(=O)Nc2onc(C)c2Br)c1` has an IC50 (Endothelin-1 receptor) of 85 nM and an IC50 [1] of 63100 nM.

For `Cc1ccccc1NC(=O)c1sccc1S(=O)(=O)Nc1onc(C)c1Br`, the IC50 (Endothelin-1 receptor) was 27 nM and the IC50 [1] was over 100000 nM.

Compound `CC(=O)c1cc2c(cc1NC(=O)c1sccc1S(=O)(=O)Nc1onc(C)c1Cl)OCO2` has an IC50 (Endothelin-1 receptor) of 10 nM, an inhibition in vivo at 15 mg/kg (Rattus norvegicus) of 18% and a half-life [2] of 3 h. For the same compound, the IC50 [1] was 32600 nM.

Compound `Cc1cc2c(cc1NC(=O)c1sccc1S(=O)(=O)Nc1onc(C)c1Cl)OCO2` has an IC50 [1] of 35500 nM.

For `Cc1noc(NS(=O)(=O)c2ccsc2C(N)=O)c1Br`, the IC50 [1] was over 100000 nM.

Compound `Cc1ccc(NC(=O)c2sccc2S(=O)(=O)Nc2onc(C)c2Br)cc1` has an IC50 (Endothelin-1 receptor) of 12 nM and an IC50 [1] of 9120 nM.

Work on `Cc1noc(NS(=O)(=O)c2ccsc2C(=O)Nc2cc3c(cc2CCCO)OCO3)c1Cl` yielded an IC50 (Endothelin-1 receptor) of 6 nM and an IC50 [1] of 9080 nM.

In the case of `Cc1cc(NC(=O)c2sccc2S(=O)(=O)Nc2onc(C)c2Cl)no1`, the IC50 (Endothelin-1 receptor) is reported as 57 nM.

Compound `Cc1noc(NS(=O)(=O)c2ccsc2C(=O)Nc2cccc(O)c2)c1Br` has an IC50 (Endothelin-1 receptor) of 146 nM and an IC50 [1] of 67500 nM.

For `Cc1noc(NS(=O)(=O)c2ccsc2C(=O)Nc2cccc(C(=O)O)c2)c1Br`, the IC50 [1] was 117000 nM.

With `Cc1noc(NS(=O)(=O)c2ccsc2C(=O)Nc2ccc3c(c2)OCO3)c1Br` the IC50 (Endothelin-1 receptor) was 19 nM and the IC50 [1] was 10100 nM.

Compound `CCc1ccc(NC(=O)c2sccc2S(=O)(=O)Nc2onc(C)c2Br)cc1` has an IC50 (Endothelin-1 receptor) of 17 nM and an IC50 [1] of 7410 nM.

`COc1cc(NC(=O)c2sccc2S(=O)(=O)Nc2onc(C)c2Cl)c(C(=O)O)cc1OC` showed an IC50 (Endothelin-1 receptor) of 1430 nM and an IC50 [1] of over 100000 nM.

Compound `Cc1noc(NS(=O)(=O)c2ccsc2C(=O)N(C)c2ccccc2)c1Br` has an IC50 (Endothelin-1 receptor) of 1910 nM and an IC50 [1] of over 100000 nM.

With `CCC(C)c1ccc(NC(=O)c2sccc2S(=O)(=O)Nc2onc(C)c2Br)cc1` (stereo not drawn) the IC50 (Endothelin-1 receptor) was 54 nM and the IC50 [1] was 5890 nM.

Compound `Cc1cccc(NC(=O)c2sccc2S(=O)(=O)Nc2onc(C)c2Br)c1` has an IC50 (Endothelin-1 receptor) of 104 nM and an IC50 [1] of 67400 nM.

`Cc1ccc(NC(=O)c2sccc2S(=O)(=O)Nc2onc(C)c2C)cc1` gave an IC50 (Endothelin-1 receptor) of 32 nM and an IC50 [1] of 67600 nM.

For `Cc1noc(NS(=O)(=O)c2ccsc2C(=O)Nc2ccccc2C(=O)O)c1Br`, the IC50 (Endothelin-1 receptor) was 214 nM and the IC50 [1] was 19500 nM.

`Cc1noc(NS(=O)(=O)c2ccsc2C(=O)Nc2cc3c(cc2C#N)OCO3)c1Cl` gave an IC50 (Endothelin-1 receptor) of 3.4 nM, an inhibition in vivo at 15 mg/kg (Rattus norvegicus) of 20% and a half-life [3] of 2.5 h. It also gave an IC50 [1] of 40400 nM.

With `Cc1ccc(NC(=O)c2sccc2S(=O)(=O)Nc2onc(C)c2Cl)nc1` the IC50 (Endothelin-1 receptor) was 13 nM and the IC50 [1] was 44700 nM.

`Cc1noc(NS(=O)(=O)c2ccsc2C(=O)Nc2ccc(C(C)(C)C)cc2)c1Br` gave an IC50 (Endothelin-1 receptor) of 47 nM and an IC50 [1] of 6920 nM.

`CCCCc1ccc(NC(=O)c2sccc2S(=O)(=O)Nc2onc(C)c2Br)cc1` gave an IC50 (Endothelin-1 receptor) of 200 nM and an IC50 [1] of 6170 nM.

Work on `COc1ccccc1NC(=O)c1sccc1S(=O)(=O)Nc1onc(C)c1Br` yielded an IC50 (Endothelin-1 receptor) of 132 nM and an IC50 [1] of 61700 nM.

With `COc1cccc(NCc2sccc2S(=O)(=O)Nc2onc(C)c2Br)c1` the IC50 (Endothelin-1 receptor) was 933 nM and the IC50 [1] was 7590 nM.

With `Cc1noc(NS(=O)(=O)c2ccsc2C(=O)Nc2cc3c(cc2CC(=O)N(C)C)OCO3)c1Cl` the IC50 (Endothelin-1 receptor) was 9.3 nM.

For `COc1ccc(NC(=O)c2sccc2S(=O)(=O)Nc2onc(C)c2Br)cc1`, the IC50 (Endothelin-1 receptor) was 24 nM and the IC50 [1] was 30200 nM.

`COc1ccc(NC(=O)c2sccc2S(=O)(=O)Nc2onc(C)c2Cl)c(OC)c1` showed an IC50 (Endothelin-1 receptor) of 15 nM and an IC50 [1] of 51900 nM.

`COC(=O)c1cc(OC)c(OC)cc1NC(=O)c1sccc1S(=O)(=O)Nc1onc(C)c1Cl` gave an IC50 (Endothelin-1 receptor) of 549 nM and an IC50 [1] of over 100000 nM.

In the case of `Cc1noc(NS(=O)(=O)c2ccsc2C(=O)Nc2ccc(-c3ccccc3)cc2)c1Br`, the IC50 (Endothelin-1 receptor) is reported as 977 nM and the IC50 [1] is reported as 8710 nM.

`COc1ccc(NC(=O)c2sccc2S(=O)(=O)Nc2onc(C)c2Cl)c(C)c1` gave an IC50 (Endothelin-1 receptor) of 2.6 nM and an IC50 [1] of 14000 nM.

In the case of `Cc1noc(NS(=O)(=O)c2ccsc2C(=O)Nc2ccccc2)c1Br`, the IC50 (Endothelin-1 receptor) is reported as 166 nM and the IC50 [1] is reported as 77600 nM.

With `CC(=O)c1cc2c(cc1NC(=O)c1sccc1S(=O)(=O)Nc1onc(C)c1C)OCO2` the IC50 (Endothelin-1 receptor) was 31 nM and the IC50 [1] was over 100000 nM.

With `Cc1noc(NS(=O)(=O)c2ccsc2C(=O)NCc2ccccc2)c1Br` the IC50 (Endothelin-1 receptor) was 229 nM and the IC50 [1] was 97700 nM.
